# From ChEMBL document CHEMBL1926569, “Novel (E)-1-(4-methyl-2-(alkylamino)thiazol-5-yl)-3-arylprop-2-en-1-ones as potent antimicrobial agents” (2011)
# Legend:
# Talaromyces funiculosus [1] = assay: Ratio of bifonazole to compound for Penicillium funiculosum ATCC 36839; format: functional
# Salmonella typhimurium [2] = assay: Antibacterial activity against Salmonella Typhimurium ATCC 13311 after 24 hrs by microdilution method; format: functional, Salmonella enterica subsp. enterica serovar Typhimurium; settings: Salmonella enterica, ATCC 13311, 24 h
# Procedure, shortened: (§1)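 Broth microdilution in 96-well plates. Bacterial suspensions were adjusted in sterile saline to 1.0 × 10⁵ CFU/ml, prepared daily and kept at 4 °C. Compound was added to LB broth with 1.0 × 10⁴ CFU per well and shaken at 160 rpm for 24 h at […] (so in the source). MIC is the lowest concentration with no visible growth under a binocular microscope. OD655 was also read. Duplicate, repeated three times.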
# Aspergillus flavus [3] = assay: Antifungal activity against Aspergillus flavus ATCC 9643 incubated for 72 hrs followed by serial sub-cultivation for 72 hrs by serial dilution technique; format: functional; settings: ATCC 9643, 72 h
# Procedure, shortened: (§2)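 MFC: material from 72 h malt broth microdilution wells was serially sub-cultured into fresh broth plates and incubated a further 72 h at 28 °C. Fungicidal concentration is taken from growth after sub-culture. Duplicate, repeated three times.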
# Candida albicans [4] = assay: Ratio of bifonazole to compound for Candida albicans isolated from human; format: functional
# Pseudomonas aeruginosa [5] = assay: Ratio of ampicillin MIC to compound MIC for Pseudomonas aeruginosa ATCC 27853; format: functional
# Aspergillus niger [6] = assay: Antifungal activity against Aspergillus niger ATCC 6275 after 72 hrs by serial dilution technique; format: functional; settings: ATCC 6275, 72 h
# Procedure, shortened: (§3)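 Modified microdilution in 96-well plates. Fungi were kept on malt agar at 4 °C. Spores were washed off in sterile 0.85% saline with 0.1% Tween 80. Compounds were dissolved at 1 mg/ml in 5% DMSO with 0.1% Tween 80 and added to malt broth with inoculum. Plates were shaken at 160 rpm for 72 h at 28 °C. Duplicate, repeated three times.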
# Micrococcus flavus [7] = assay: Antibacterial activity against Micrococcus flavus ATCC 10240 incubated for 24 hrs followed by serial sub-cultivation for 24 hrs by microdilution; format: functional; settings: ATCC 10240, 24 h
# Procedure, shortened: (§4)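 MBC: after the 24 h LB broth microdilution (1.0 × 10⁴ CFU per well, 160 rpm), wells were serially sub-cultured into fresh broth plates and incubated a further 24 h. MBC is the lowest concentration with no visible growth, taken as 99.5% killing of the original inoculum. Duplicate, repeated three times.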
# Penicillium ochrochloron [8] = assay: Ratio of bifonazole to compound for Penicillium ochrochloron ATCC 9112; format: functional
# Aspergillus flavus [9] = assay: Antifungal activity against Aspergillus flavus ATCC 9643 after 72 hrs by serial dilution technique; format: functional; settings: ATCC 9643, 72 h; procedure, shortened: as §3
# Candida albicans [10] = assay: Ratio of ketoconazole to compound for Candida albicans isolated from human; format: functional
# Bacillus cereus [11] = assay: Antibacterial activity against clinical isolate of Bacillus cereus incubated for 24 hrs followed by serial sub-cultivation for 24 hrs by microdilution; format: functional; procedure, shortened: as §4
# Pseudomonas aeruginosa [12] = assay: Antibacterial activity against Pseudomonas aeruginosa ATCC 27853 incubated for 24 hrs followed by serial sub-cultivation for 24 hrs by microdilution; format: functional; settings: ATCC 27853, 24 h; procedure, shortened: as §4
# Candida albicans [13] = assay: Antifungal activity against Candida albicans isolated from human incubated for 72 hrs followed by serial sub-cultivation for 72 hrs by serial dilution technique; format: functional; procedure, shortened: as §2
# Candida albicans [14] = assay: Antifungal activity against Candida albicans isolated from human after 72 hrs by serial dilution technique; format: functional; procedure, shortened: as §3
# Aspergillus ochraceus [15] = assay: Ratio of ketoconazole to compound for Aspergillus ochraceus ATCC 12066; format: functional
# Trichoderma viride [16] = assay: Ratio of bifonazole to compound for Trichoderma viride IAM 5061; format: functional
# Aspergillus ochraceus [17] = assay: Antifungal activity against Aspergillus ochraceus after 72 hrs by serial dilution technique
# Trichoderma viride [18] = assay: Antifungal activity against Trichoderma viride IAM 5061 after 72 hrs by serial dilution technique; format: functional; settings: IAM 5061, 72 h; procedure, shortened: as §3
# Aspergillus ochraceus [19] = assay: Antifungal activity against Aspergillus ochraceus ATCC 12066 after 72 hrs by serial dilution technique; format: functional; settings: ATCC 12066, 72 h; procedure, shortened: as §3
# Listeria monocytogenes [20] = assay: Antibacterial activity against Listeria monocytogenes NCTC 7973 after 24 hrs by microdilution method; format: functional; settings: NCTC 7973, 24 h; procedure, shortened: as §1
# Micrococcus flavus [21] = assay: Antibacterial activity against Micrococcus flavus ATCC 10240 after 24 hrs by microdilution method; format: functional; settings: ATCC 10240, 24 h; procedure, shortened: as §1
# Bacillus cereus [22] = assay: Antibacterial activity against clinical isolate of Bacillus cereus after 24 hrs by microdilution method; format: functional; procedure, shortened: as §1
# Aspergillus ochraceus [23] = assay: Ratio of bifonazole to compound for Aspergillus ochraceus ATCC 12066; format: functional
# Enterococcus faecalis [24] = assay: Antibacterial activity against Enterococcus faecalis isolated from human after 24 hrs by microdilution method; format: functional; procedure, shortened: as §1
# Salmonella typhimurium [25] = assay: Antibacterial activity against Salmonella Typhimurium ATCC 13311 incubated for 24 hrs followed by serial sub-cultivation for 24 hrs by microdilution; format: functional, Salmonella enterica subsp. enterica serovar Typhimurium; settings: Salmonella enterica, ATCC 13311, 24 h; procedure, shortened: as §4
# Escherichia coli [26] = assay: Antibacterial activity against Escherichia coli ATCC 35210 incubated for 24 hrs followed by serial sub-cultivation for 24 hrs by microdilution; format: functional; settings: ATCC 35210, 24 h; procedure, shortened: as §4
# Enterococcus faecalis [27] = assay: Antibacterial activity against Enterococcus faecalis isolated from human incubated for 24 hrs followed by serial sub-cultivation for 24 hrs by microdilution; format: functional; procedure, shortened: as §4
# Talaromyces funiculosus [28] = assay: Antifungal activity against Penicillium funiculosum ATCC 36839 after 72 hrs by serial dilution technique; format: functional; settings: ATCC 36839, 72 h; procedure, shortened: as §3
# Penicillium ochrochloron [29] = assay: Antifungal activity against Penicillium ochrochloron ATCC 9112 incubated for 72 hrs followed by serial sub-cultivation for 72 hrs by serial dilution technique; format: functional; settings: ATCC 9112, 72 h; procedure, shortened: as §2
# Staphylococcus aureus [30] = assay: Antibacterial activity against Staphylococcus aureus ATCC 6538 after 24 hrs by microdilution method; format: functional; settings: ATCC 6538, 24 h; procedure, shortened: as §1
# Aspergillus ochraceus [31] = assay: Antifungal activity against Aspergillus ochraceus ATCC 12066 incubated for 72 hrs followed by serial sub-cultivation for 72 hrs by serial dilution technique; format: functional; settings: ATCC 12066, 72 h; procedure, shortened: as §2
# Staphylococcus aureus [32] = assay: Antibacterial activity against Staphylococcus aureus ATCC 6538 incubated for 24 hrs followed by serial sub-cultivation for 24 hrs by microdilution method; format: functional; settings: ATCC 6538, 24 h; procedure, shortened: as §4
# Aspergillus fumigatus [33] = assay: Antifungal activity against Aspergillus fumigatus isolated from human incubated for 72 hrs followed by serial sub-cultivation for 72 hrs by serial dilution technique; format: functional; procedure, shortened: as §2
# Aspergillus niger [34] = assay: Antifungal activity against Aspergillus niger ATCC 6275 incubated for 72 hrs followed by serial sub-cultivation for 72 hrs by serial dilution technique; format: functional; settings: ATCC 6275, 72 h; procedure, shortened: as §2
# Penicillium ochrochloron [35] = assay: Antifungal activity against Penicillium ochrochloron ATCC 9112 after 72 hrs by serial dilution technique; format: functional; settings: ATCC 9112, 72 h; procedure, shortened: as §3
# Trichoderma viride [36] = assay: Antifungal activity against Trichoderma viride IAM 5061 incubated for 72 hrs followed by serial sub-cultivation for 72 hrs by serial dilution technique; format: functional; settings: IAM 5061, 72 h; procedure, shortened: as §2
# Penicillium ochrochloron [37] = assay: Ratio of ketoconazole to compound for Penicillium ochrochloron ATCC 9112; format: functional
# Pseudomonas aeruginosa [38] = assay: Antibacterial activity against Pseudomonas aeruginosa ATCC 27853 after 24 hrs by microdilution method; format: functional; settings: ATCC 27853, 24 h; procedure, shortened: as §1
# Escherichia coli [39] = assay: Antibacterial activity against Escherichia coli ATCC 35210 after 24 hrs by microdilution method; format: functional; settings: ATCC 35210, 24 h; procedure, shortened: as §1
# Aspergillus fumigatus [40] = assay: Ratio of ketoconazole to compound for Aspergillus fumigatus isolated from human; format: functional
# Aspergillus niger [41] = assay: Ratio of bifonazole to compound for Aspergillus niger ATCC 6275; format: functional
# Listeria monocytogenes [42] = assay: Antibacterial activity against Listeria monocytogenes NCTC 7973 incubated for 24 hrs followed by serial sub-cultivation for 24 hrs by microdilution; format: functional; settings: NCTC 7973, 24 h; procedure, shortened: as §4
# Talaromyces funiculosus [43] = assay: Antifungal activity against Penicillium funiculosum ATCC 36839 incubated for 72 hrs followed by serial sub-cultivation for 72 hrs by serial dilution technique; format: functional; settings: ATCC 36839, 72 h; procedure, shortened: as §2
structure (smiles),measurement,setting,value
CNc1nc(C)c(C(=O)/C=C/c2cccc(F)c2)s1,Ratio,Talaromyces funiculosus [1],10
same,MIC,Salmonella typhimurium [2],72.5 µM
same,MFC,Aspergillus flavus [3],90.6 µM
same,Ratio,Candida albicans [4],10
same,Ratio,Pseudomonas aeruginosa [5],10
same,MIC,Aspergillus niger [6],54.3 µM
same,MBC,Micrococcus flavus [7],72.5 µM
same,Ratio,Penicillium ochrochloron [8],10
same,MIC,Aspergillus flavus [9],36.2 µM
same,Ratio,Candida albicans [10],10
same,MBC,Bacillus cereus [11],90.6 µM
same,MBC,Pseudomonas aeruginosa [12],72.5 µM
same,MFC,Candida albicans [13],72.5 µM
same,MIC,Candida albicans [14],51.3 µM
same,Ratio,Aspergillus ochraceus [15],10
same,Ratio,Trichoderma viride [16],10
same,MIC,Aspergillus ochraceus [17],36.2 µM
same,MIC,Trichoderma viride [18],36.2 µM
same,MIC,Aspergillus ochraceus [19],36.2 µM
same,MIC,Listeria monocytogenes [20],90.6 µM
same,MIC,Micrococcus flavus [21],18.1 µM
same,MIC,Bacillus cereus [22],72.5 µM
same,Ratio,Aspergillus ochraceus [23],10
same,MIC,Enterococcus faecalis [24],54.3 µM
same,MBC,Salmonella typhimurium [25],90.6 µM
same,MBC,Escherichia coli [26],72.5 µM
same,MBC,Enterococcus faecalis [27],72.5 µM
same,MIC,Talaromyces funiculosus [28],36.2 µM
same,MFC,Penicillium ochrochloron [29],72.5 µM
same,MIC,Staphylococcus aureus [30],72.5 µM
same,MFC,Aspergillus ochraceus [31],72.5 µM
same,MBC,Staphylococcus aureus [32],90.6 µM
same,MFC,Aspergillus fumigatus [33],72.5 µM
same,MFC,Aspergillus niger [34],72.5 µM
same,MIC,Penicillium ochrochloron [35],36.2 µM
same,MFC,Trichoderma viride [36],72.5 µM
same,Ratio,Penicillium ochrochloron [37],10
same,MIC,Pseudomonas aeruginosa [38],54.3 µM
same,MIC,Escherichia coli [39],54.3 µM
same,Ratio,Aspergillus fumigatus [40],10
same,Ratio,Aspergillus niger [41],10
same,MBC,Listeria monocytogenes [42],90.6 µM
same,MFC,Talaromyces funiculosus [43],72.5 µM
